Bioassay records deposited in PubChem by The Scripps Research Institute Molecular Screening Center.
TAAR1 antagonist = antagonists of human TAAR1; inhibition, % at 3 µM; actives 1.5% (n = 360,000); Q96RJ0; CHO RD-HGA16 TAAR1, Fluo-8 calcium fluorescence, antagonist;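 active means inhibition above a per-plate cutoff, the mean inhibition of test compounds on that plate plus 3 SD, cut at about 49% in these data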;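 further: 0% = DMSO plus EC80 beta-PEA response and 100% = DMSO alone without agonist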
Target sequence (Q96RJ0 whole entry, looked up): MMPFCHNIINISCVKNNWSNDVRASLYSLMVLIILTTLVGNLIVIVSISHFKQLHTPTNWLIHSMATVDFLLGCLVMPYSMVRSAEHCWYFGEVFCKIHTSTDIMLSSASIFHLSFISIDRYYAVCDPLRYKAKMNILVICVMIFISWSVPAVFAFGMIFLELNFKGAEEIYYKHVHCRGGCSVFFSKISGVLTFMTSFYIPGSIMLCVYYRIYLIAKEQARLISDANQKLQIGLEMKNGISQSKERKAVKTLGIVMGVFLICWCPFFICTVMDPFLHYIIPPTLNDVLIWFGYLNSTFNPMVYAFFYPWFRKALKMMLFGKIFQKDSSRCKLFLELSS
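Test system: CHO RD-HGA16 cells bearing hTAAR1 | Reagent: β-PEA, EC80 | Compound dosing: 3 µM, single point | Schedule: Dye loading 75 min at 37 °C, then 30 min room temperature | Signal: Calcium fluorescence with Fluo-8 | Evaluation: Percent inhibition of PEA-evoked calcium signal, max/basal emission ratio | Control set: DMSO-only wells and EC80 β-PEA-stimulated wells | Repeats: Singlicate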
M1 ag = human M1 muscarinic receptor agonism | P11229 | CHO-K1 hM1, Fluo-8 calcium fluorescence, agonist mode; 0% DMSO, 100% acetylcholine EC100 | activation, % at 3 µM | actives 0.33% (n = 360,000) | AID 588814;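 active means activation above the run's mean compound activation plus 3 SD, cut at about 16% in these data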;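 further: peak over basal fluorescence ratio within a 140 s kinetic read after compound addition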
CHRM1 antagonist = human CHRM1 antagonism. P11229. CHO-K1 hM1, Fluo-8 calcium fluorescence, ACh EC80 antagonist. inhibition, % at 3 µM. actives 1.3% (n = 360,000). AID 588852;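 active means percent inhibition above its own plate's cutoff, namely the mean of that plate's compound wells plus 3 SD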;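 further: peak over basal fluorescence ratio during 140 s after agonist addition; 0% = ACh EC80 plus DMSO and 100% = DMSO alone without agonist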
TAAR1 agonist = human TAAR1 agonism; Q96RJ0; CHO RD-HGA16 TAAR1, Fluo-8 calcium fluorescence; vehicle wells 0%, saturating PEA agonist 100%; activation, % at 3 µM; actives 0.99% (n = 360,000);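 active means activation above the mean activation of all test compounds in the run plus 3 SD, cut at about 38% in these data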
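Signal – calcium-sensitive Fluo-8 signal, excitation 470-495, emission 515-575 nm · System – RD-HGA16 (CHO) cells co-expressing Gα16 and hTAAR1 · Incubation – 17-24 h seeding, 75 min 37 °C dye, 30 min RT · Compound dosing – 3 µM single concentration · Repeats – no replicates (n 1)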
M1 PAM = positive allosteric modulators of human M1 muscarinic receptor. activation, % at 3 µM. CHO-K1 hM1, Fluo-8 calcium fluorescence, ACh EC20; 0% = ACh EC20, 100% = maximal ACh. actives 0.088% (n = 360,000); in the data active means activation above about 19%, passing the limit was not always enough
nonsel antag count = nonselective antagonist in TAAR1 antagonist counter-screen | shares compounds with TAAR1 antagonist | counterscreen cell line, calcium fluorescence, antagonist mode | inhibition, % at 3 µM | actives 77% (n = 2,400) | AID 651780; in the data active means inhibition above about 22%;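 further: CHO-Ga16 host cells stimulated with ATP at an EC80 level; 0% = agonist EC80 plus vehicle and 100% = vehicle without agonist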
TAAR1 antag conf = human TAAR1 antagonism, confirmed | shares compounds with TAAR1 antagonist | TAAR1-expressing cells, fluorescence antagonist read-out | inhibition, % at 3 µM | actives 40% (n = 2,400) | AID 651785; in the data active means inhibition above about 49%;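 further: CHO-Ga16 host cells challenged with agonist PEA near its EC80; 0% = agonist at EC80 plus vehicle and 100% = vehicle with no agonist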
Ga16 ag counter = nonselective Ga16 agonist in TAAR1 antagonist counter-screen; Ga16-expressing cells, calcium fluorescence, agonist counterscreen; shares compounds with TAAR1 antagonist; activation, % at 3 µM; AID 651953; actives 18% (n = 2,400); in the data active means activation above about 12%;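 further: 0% = vehicle wells and 100% = saturating stimulus response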
TAAR1 ag counter = counter-screen for human TAAR1 antagonists: TAAR1 agonists; shares compounds with TAAR1 antagonist; hTAAR1 cell line, fluorescence activation, agonist mode; activation, % at 3 µM; actives 2% (n = 2,400); AID 651955; in the data active means activation above about 37%;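 further: CHO cells stably expressing TAAR1 with calcium dye readout; 0% = DMSO vehicle and 100% = full agonist response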
* = called active by the depositor; x = no result shown; ! = repeats disagree. An excerpt weighted towards active compounds, which were near 3.4% of everything screened.

SMILES	TAAR1 antagonist	M1 ag	CHRM1 antagonist	TAAR1 agonist	M1 PAM	nonsel antag count	TAAR1 antag conf	Ga16 ag counter	TAAR1 ag counter
Cc1nc2nc(SCC(=O)NCCN3CCOCC3)nn2c(C)c1Cc1ccccc1	-1.0	-4.1	-3.8	1.8	1.0	x	x	x	x
COc1ccc(OC)c(S(=O)(=O)N2CCC(C(=O)Nc3cccc(C)c3C)CC2)c1	3.2	-1.0	-9.6	8.3	5.9	x	x	x	x
C=CC[C@H](CC(=O)N[C@H](CO)Cc1ccccc1)C(=O)N[C@@H](COC(=O)[C@@H](CC=C)CC(=O)OC(C)(C)C)Cc1c[nH]c2ccccc12	62.7*	-1.6	5.6	23.3	-2.8	29.9*	37.5	4.3	3.7
CCc1nc2ccc(C(=O)NCc3ccccc3OC)cn2c1N(CC)Cc1cccc(Br)c1	-14.1	-4.1	12.5	5.2	-7.3	x	x	x	x
CCN(CC)S(=O)(=O)c1ccc(N2CCOCC2)c(NC(=O)c2c3c(nc4ccccc24)CCC3)c1	55.7*	0.6	17.3	13.1	-5.9	18.4	35.9	7.1	6.9
COc1ccc(S(=O)(=O)Nc2ccccc2C(=O)Nc2nc(-c3ccc(F)cc3)cs2)cc1OC	90.5*	-4.5	28.6	9.3	-14.0	51.8*	61.2*	9.3	4.5
CC(C)(C)OC(=O)N1CCN(C(=O)c2[nH]cnc2C(=O)N[C@@H](Cc2ccccc2)C(=O)OCc2ccccc2)CC1	68.9*	-7.0	18.0	23.7	-8.1	22.7*	45.3	6.6	6.7
COc1cc(/C=N/NC(=O)c2cccnc2)ccc1OS(=O)(=O)c1ccc(C)cc1	30.4	-4.6	-3.7	11.8	1.4	x	x	x	x
COC(=O)CNC(c1ccccc1)c1cc(Cl)ccc1NC(=O)c1cccc(Cl)c1 (stereo unspecified)	86.7*	-8.2	19.2	-1.3	-14.7	10.9	33.8	1.9	6.0
NCCNCCNCCN	-24.8	-0.4	-27.1	6.9	-1.8	x	x	x	x
Cc1cccc(N2CCN(C(=O)c3nn(C)c4c3CS(=O)(=O)c3ccccc3-4)CC2C)c1 (stereo unspecified)	52.6*	3.4	-1.3	15.4	14.1	30.8*	44.0	9.8	9.2
O=C(O)c1ccc(/C=N/NC(=O)c2ccc(CN3c4cccc5cccc(c45)S3(=O)=O)cc2)cc1	-9.9	7.3	-12.2	0.1	4.8	x	x	x	x
CCN(CC)CCNC(=O)C12CC3CC(CC(C3)C1)C2	-10.6	-5.8	8.8	6.4	-5.2	x	x	x	x
CN(N=Nc1nc[nH]c1C(N)=O)C1CCCCC1	-14.5	3.8	-8.1	1.4	11.2	x	x	x	x
COc1ccc(N(C)S(=O)(=O)c2cccc(C(=O)Nc3ccc(-n4cnnn4)cc3)c2)cc1	75.0*	4.2	29.0*	19.1	-13.1	46.6*	51.6*	13.3*	5.4
CC(=O)Nc1ccc(N/C(N)=N/c2nc(C)cc(C)n2)cc1	-0.5	-12.5	-2.6	1.0	1.5	x	x	x	x
COc1ccc(CN2C(=O)C(CC(=O)NC3CC3)CC(C(=O)N3CCOCC3)=C2C)cc1 (stereo unspecified)	-15.0	-2.4	-14.7	4.8	-4.2	x	x	x	x
CCN(CC)S(=O)(=O)c1ccc(N2CCOCC2)c(NC(=O)c2cccc(C#N)c2)c1	104.3*	0.1	11.6	-2.7	4.5	7.8	2.1	0.1	4.8
Cc1ccc(NC(=O)Nc2cccnc2)cc1NC(=O)Nc1cccnc1	49.9*	-6.4	4.0	2.0	2.0	18.6	35.3	3.5	4.1
CC1CCN(C(=O)C2CCN(c3ncnc4c3nc3n4CCCCC3)CC2)CC1	-8.7	-5.4	-10.9	-0.1	5.7	x	x	x	x
COC(=O)N1C[C@H](Oc2ncccn2)[C@H]2C[C@@H]1c1ccccc1O2	-35.4	x	x	3.2	x	x	x	x	x
CC(C)(C)OC(=O)NCCCCCNC(=O)c1nc[nH]c1C(=O)NCC(=O)OCc1ccccc1	77.9*	1.0	38.8*	20.2	-20.2	38.5*	62.4*	13.3*	13.0
CC(C)(C)N1C(=O)c2ccc(C(=O)Nc3ccc(O)cc3)cc2C1=O	63.3*	-1.4	-3.1	12.3	-1.2	23.6*	25.7	6.6	6.0
Cc1c(C(=O)Nc2ccc3c(c2)OCO3)sc2nc(-c3ccccc3)cn12	84.7*	-0.7	5.8	10.7	-6.6	43.9*	63.2*	11.8*	7.1
CCOC(=O)C1CSCCS(=O)(=O)N1Cc1ccc(F)cc1F (stereo unspecified)	-0.3	x	x	3.4	x	x	x	x	x
SMILES	TAAR1 antagonist	M1 ag	CHRM1 antagonist	TAAR1 agonist	M1 PAM	nonsel antag count	TAAR1 antag conf	Ga16 ag counter	TAAR1 ag counter
COc1cc(/C=C/c2nc(-c3ccccc3O)n[nH]2)cc(OC)c1OC	72.4*	-2.7	6.3	3.2	-3.5	21.9*	50.6*	5.7	3.6
C[C@H](NC(=O)c1[nH]cnc1C(=O)Nc1ccc(CNC(=O)OC(C)(C)C)cc1)C(=O)OCc1ccccc1	66.9*	-3.5	11.2	14.3	-8.4	34.3*	52.0*	4.7	9.1
CCOC(=O)C1CCCN(C(=O)Cc2ccc(C)cc2)C1 (stereo unspecified)	9.9	1.0	-8.2	4.6	5.8	x	x	x	x
CC(C)C[C@H](NC(=O)c1nccs1)C(=O)N1CCC[C@H]1C(=O)NCc1ccccc1	4.1	x	x	2.8	x	x	x	x	x
Nc1ccc(S(=O)(=O)Nc2nc(-c3ccccc3)cc(-c3ccccc3)n2)cc1	-2.1	-1.6	-12.6	2.6	11.0	x	x	x	x
NC(=O)c1nsc(C(=O)N(c2ccccc2)C(C(=O)NCc2ccc(F)cc2)c2ccc(O)cc2)c1N (stereo unspecified)	74.5*	-0.6	26.9*	30.4	-9.2	37.6*	63.8*	13.8*	18.7
CC(C)(C)c1cc(NC(=O)c2ccc(OC3CCCC3)cc2)no1	50.7*	-1.6	-1.1	0.3	1.1	25.3*	31.1	4.3	3.4
CCCN1CCCCC(NC(=O)c2cccs2)C1=O (stereo unspecified)	6.9	x	x	-0.1	x	x	x	x	x
Cc1noc(NS(=O)(=O)c2ccc(NC(=O)c3cccc(S(=O)(=O)Nc4ccccc4F)c3)cc2)c1C	100.3*	-5.5	-5.9	-2.6	12.2	2.5	0.6	4.0	3.0
CCN(CC)S(=O)(=O)c1ccc2nc(NC(=O)c3cccs3)sc2c1	62.7*	0.3	-3.1	37.1	-12.2	18.5	36.6	9.6	17.0
Cc1cc(C)c(NC(=O)c2ccc3c(c2)C(=O)N(Cc2cccnc2)C3=O)c(C)c1	-18.6	-2.2	-5.2	3.1	5.5	x	x	x	x
CC(=O)C1=C(C)NC(=S)NC1c1ccc(F)cc1 (stereo unspecified)	0.0	x	x	3.2	x	x	x	x	x
